Test results taken from ChEMBL document CHEMBL2440111, “Overcoming doxorubicin-resistance in the NCI/ADR-RES model cancer cell line by novel anthracene-9,10-dione derivatives” (Bioorg Med Chem Lett, 2013).
Calls of active or inactive are those of the source. No cut-off for these calls is given here.

Legend:
OVCAR-8 [1] = test: Antiproliferative activity against human OVCAR8 cells at 20 uM after 72 hrs by MTT assay; assay type: functional; details: OVCAR-8, 72 h
Summary of the method: (§1)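 Each cell line in the panel was treated with 20 µM compound, with doxorubicin as reference. Exponentially growing cells were grown at 37 °C in 5% CO2. MTT read-out served as a surrogate of viable cell number, expressed as % inhibition versus an untreated control. Values are mean ± SD of three independent experiments.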

MIA PaCa-2 [2] = test: Antiproliferative activity against human MIAPaCa2 cells at 20 uM after 72 hrs by MTT assay; assay type: functional; details: MIA PaCa-2, 72 h; summary of the method: as §1
[3] = Antiproliferative activity against human Caov3 cells at 20 uM after 72 hrs by MTT assay; assay type: functional; details: Caov-3, 72 h; summary of the method: as §1
DU-145 [4] = test: Antiproliferative activity against human DU145 cells at 20 uM after 72 hrs by MTT assay; assay type: functional; details: DU-145, 72 h; summary of the method: as §1
U2OS [5] = test: Antiproliferative activity against human U2OS cells at 20 uM after 72 hrs by MTT assay; assay type: functional; summary of the method: as §1
NCI/ADR-RES [6] = test: Antiproliferative activity against human NCI/ADR-RES cells at 20 uM after 72 hrs by MTT assay; assay type: functional; summary of the method: as §1
LNCaP [7] = test: Antiproliferative activity against human LNCAP cells at 20 uM after 72 hrs by MTT assay; assay type: functional; summary of the method: as §1
PC-3 [8] = test: Antiproliferative activity against human PC3 cells at 20 uM after 72 hrs by MTT assay; assay type: functional; details: PC-3, 72 h; summary of the method: as §1
BXPC-3 [9] = test: Antiproliferative activity against human BxPC3 cells at 20 uM after 72 hrs by MTT assay; assay type: functional; details: BXPC-3, 72 h; summary of the method: as §1
[10] = Antiproliferative activity against human […] cells at 20 uM after 72 hrs by MTT assay; assay type: functional; summary of the method: as §1
NCI/ADR-RES [11] = test: Inhibition of colony formation in human NCI/ADR-RES cells after 24 hrs; assay type: functional, cell-based
Summary of the method: (§2)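 NCI/ADR-RES cells were seeded at 100 cells/well and left to attach overnight. Serial compound dilutions were applied for 24 h, then washed out. Colonies grew in drug-free medium for 8-10 days and were fixed with 1% glutaraldehyde and stained with 2% crystal violet, 30 min each. Colonies were imaged and counted versus untreated control; values are means of ≥3 independent experiments.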

DU-145 [12] = test: Antiproliferative activity against human DU145 cells after 72 hrs by MTT assay; assay type: functional, cell-based; details: DU-145, 72 h
Summary of the method: (§3)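 Cells kept in exponential growth at 37 °C in humidified 5% CO2 with 2 mM L-glutamine, mycoplasma-checked. Compounds were applied over a dose range and viability was read by MTT relative to an untreated control. IC50 is the concentration giving a 50% decrease in viability. Values are mean ± SD of three independent experiments.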

NCI/ADR-RES [13] = test: Antiproliferative activity against human NCI/ADR-RES cells after 72 hrs by MTT assay; assay type: functional, cell-based; summary of the method: as §3
[14] = Antiproliferative activity against human […] cells after 72 hrs by MTT assay; assay type: functional, cell-based; summary of the method: as §3
MIA PaCa-2 [15] = test: Antiproliferative activity against human MIAPaCa2 cells after 72 hrs by MTT assay; assay type: functional, cell-based; details: MIA PaCa-2, 72 h; summary of the method: as §3
LNCaP [16] = test: Up-regulation of p53 expression in human LNCAP cells at 3 uM after 24 hrs by Western blot analysis; assay type: functional, cell-based
Summary of the method: (§4)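 LNCaP cells were treated for 24 h, then lysed. Equal protein was run on 12% SDS-PAGE and blotted to PVDF. Membranes were blocked 1 h in 5% skim milk/TBS-0.1% Tween and probed overnight at 4 °C with anti-p53 or anti-caspase-9. A secondary antibody and ECL detection followed, with GAPDH as loading control.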

OVCAR-8 [17] = test: Antiproliferative activity against human OVCAR8 cells at 20 uM after 72 hrs by MTT assay in presence of glutathione; assay type: functional, cell-based
NCI/ADR-RES [18] = test: Antiproliferative activity against human NCI/ADR-RES cells at 20 uM after 72 hrs by MTT assay in presence of N-acetylcysteine; assay type: functional
Summary of the method: (§5)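 NCI/ADR-RES cells were pretreated for 2 h with 5 mM N-acetylcysteine or glutathione. Compound at 20 µM was then added for 72 h, with doxorubicin as positive control. Percent inhibition was measured by MTT.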

U2OS [19] = test: Antiproliferative activity against human U2OS cells after 72 hrs by MTT assay; assay type: functional, cell-based; summary of the method: as §3
NCI/ADR-RES [20] = test: Inhibition of colony formation in human NCI/ADR-RES cells at 1 uM after 24 hrs; assay type: functional, cell-based; summary of the method: as §2
[21] = Antiproliferative activity against human Caov3 cells after 72 hrs by MTT assay; assay type: functional, cell-based; details: Caov-3, 72 h; summary of the method: as §3
OVCAR-8 [22] = test: Antiproliferative activity against human OVCAR8 cells at 20 uM after 72 hrs by MTT assay in presence of N-acetylcysteine; assay type: functional, cell-based
NCI/ADR-RES [23] = test: Cell cycle arrest in human NCI/ADR-RES cells assessed as accumulation at S phase at 10 uM after 24 hrs using propidium iodide staining by flow cytometry (reference value: 14%); assay type: functional
NCI/ADR-RES [24] = test: Ratio of doxorubicin IC50 to compound IC50 for human NCI/ADR-RES cells; assay type: functional
OVCAR-8 [25] = test: Antiproliferative activity against human OVCAR8 cells after 72 hrs by MTT assay; assay type: functional, cell-based; details: OVCAR-8, 72 h; summary of the method: as §3
PC-3 [26] = test: Antiproliferative activity against human PC3 cells after 72 hrs by MTT assay; assay type: functional, cell-based; details: PC-3, 72 h; summary of the method: as §3
NCI/ADR-RES [27] = test: Cell cycle arrest in human NCI/ADR-RES cells assessed as accumulation at G2/M phase at 10 uM after 24 hrs using propidium iodide staining by flow cytometry (reference value: 35%); assay type: functional
LNCaP [28] = test: Antiproliferative activity against human LNCAP cells after 72 hrs by MTT assay; assay type: functional, cell-based; summary of the method: as §3
NCI/ADR-RES [29] = test: Cell cycle arrest in human NCI/ADR-RES cells assessed as accumulation at G0/G1 phase at 10 uM after 24 hrs using propidium iodide staining by flow cytometry (reference value: 51%); assay type: functional
BXPC-3 [30] = test: Antiproliferative activity against human BxPC3 cells after 72 hrs by MTT assay; assay type: functional, cell-based; details: BXPC-3, 72 h; summary of the method: as §3
LNCaP [31] = test: Increase of cleaved caspase-9 level in human LNCAP cells at 3 uM after 24 hrs by Western blot analysis; assay type: functional, cell-based; summary of the method: as §4
NCI/ADR-RES [32] = test: Antiproliferative activity against human NCI/ADR-RES cells at 20 uM after 72 hrs by MTT assay in presence of glutathione; assay type: functional; summary of the method: as §5

| SMILES | inhibition at 20 µM (OVCAR-8 [1]) | inhibition at 20 µM (MIA PaCa-2 [2]) | inhibition at 20 µM [3] | inhibition at 20 µM (DU-145 [4]) | inhibition at 20 µM (U2OS [5]) | inhibition at 20 µM (NCI/ADR-RES [6]) | inhibition at 20 µM (LNCaP [7]) | inhibition at 20 µM (PC-3 [8]) | inhibition at 20 µM (BXPC-3 [9]) | inhibition at 20 µM [10] | IC50 (DU-145 [12]) | IC50 (NCI/ADR-RES [13]) | IC50 [14] | IC50 (MIA PaCa-2 [15]) | inhibition (OVCAR-8 [17]) | inhibition at 20 µM (NCI/ADR-RES [18]) | IC50 (U2OS [19]) | IC50 [21] | inhibition (OVCAR-8 [22]) | IC50 (OVCAR-8 [25]) | further results |
| --- | --- | --- | --- | --- | --- | --- | --- | --- | --- | --- | --- | --- | --- | --- | --- | --- | --- | --- | --- | --- | --- |
| Cc1ccc(S(=O)(=O)Oc2ccc(OCCOCCOCCOCCO)c3c2C(=O)c2ccccc2C3=O)cc1 | 5.5% | 29.5% | 48.2% | 21.6% | 41.9% | 1.7% | 40.3% | 23.7% | 11.8% | 47.8% | – | – | – | – | – | – | – | – | – | – | – |
| O=C1c2ccccc2C(=O)c2c(OCCOCCOCCO)ccc(OCCOCCOCCO)c21 | 37.4% | 36.1% | 16.3% | 17.7% | 11.1% | 41.5% | 38.2% | 16.4% | 17.5% | 6.4% | – | – | – | – | – | – | – | – | – | – | – |
| Cc1ccc(S(=O)(=O)Oc2ccc(NCc3ccc(N)cc3)c3c2C(=O)c2ccccc2C3=O)cc1 | 85.4% | 91.1% | 85.7% | 87.2% | 92.3% | 80.5% | 88.9% | 75.8% | 94% | 75.1% | 5400 nM | 800 nM | 3800 nM | 2700 nM | Active | > 60% | 2800 nM | 2500 nM | Active | 3500 nM | IC50 (NCI/ADR-RES [11]): 500 nM; inhibition (NCI/ADR-RES [11]): Dose-dependent effect; Activity (LNCaP [16]): inactive; inhibition (NCI/ADR-RES [20]): Active; inhibition at 10 µM (NCI/ADR-RES [23]): 25%; Ratio IC50 (NCI/ADR-RES [24]): > 25; IC50 (PC-3 [26]): 6500 nM; inhibition at 10 µM (NCI/ADR-RES [27]): 55%; IC50 (LNCaP [28]): 400 nM; inhibition at 10 µM (NCI/ADR-RES [29]): 30%; IC50 (BXPC-3 [30]): 1800 nM; Activity (LNCaP [31]): Active; inhibition at 20 µM (NCI/ADR-RES [32]): > 60% |
| COc1ccc(CNc2ccc(OS(=O)(=O)c3ccc(C)cc3)c3c2C(=O)c2ccccc2C3=O)cc1 | 58.2% | 81.4% | 83.1% | 62.2% | 59.8% | 77.8% | 78.7% | 46.2% | 91.5% | 53.3% | 2200 nM | 1200 nM | > 20000 nM | 1900 nM | Active | > 60% | 4500 nM | 1800 nM | Active | 8000 nM | inhibition (NCI/ADR-RES [11]): Dose-dependent effect; IC50 (PC-3 [26]): 8000 nM; IC50 (LNCaP [28]): 900 nM; IC50 (BXPC-3 [30]): 600 nM; inhibition at 20 µM (NCI/ADR-RES [32]): > 60% |
| Cc1ccc(S(=O)(=O)Oc2ccc(NCc3ccc(Cl)cc3)c3c2C(=O)c2ccccc2C3=O)cc1 | 64.4% | 80.6% | 84.6% | 69.1% | 66.1% | 80.4% | 79.9% | 81.2% | 85.2% | 63.5% | 6500 nM | 2200 nM | 4000 nM | 4500 nM | Active | > 60% | 4800 nM | 2500 nM | Active | 4400 nM | inhibition (NCI/ADR-RES [11]): Dose-dependent effect; IC50 (PC-3 [26]): > 20000 nM; IC50 (LNCaP [28]): 2400 nM; IC50 (BXPC-3 [30]): 2400 nM; inhibition at 20 µM (NCI/ADR-RES [32]): > 60% |
| Cc1ccc(S(=O)(=O)Oc2ccc(OCCOCCO)c3c2C(=O)c2ccccc2C3=O)cc1 | 8.5% | 35.9% | 42.7% | 9% | 43% | 15.3% | 26.7% | 9.9% | 14.5% | 31.4% | – | – | – | – | Active | – | – | – | Active | – | – |
| Cc1ccc(S(=O)(=O)Oc2ccc(OCCOCCOCCO)c3c2C(=O)c2ccccc2C3=O)cc1 | 13.1% | 53.4% | 47.3% | 16.8% | 44.2% | 20.4% | 24.5% | 16.6% | 15.3% | 46.9% | – | – | – | – | – | – | – | – | Active | – | – |
| COc1cccc2c1C(=O)c1c(O)c3c(c(O)c1C2=O)C[C@@](O)(C(=O)CO)C[C@@H]3O[C@H]1C[C@H](N)[C@H](O)[C@H](C)O1 [DOXORUBICIN] | 86% | 88.1% | 92.6% | 80.6% | 90% | 41% | 85.8% | 6.9% | 96.2% | 83.5% | 200 nM | > 20000 nM | 1500 nM | < 100 nM | Active | 13% | 300 nM | < 100 nM | Active | 600 nM | Activity (LNCaP [16]): Active; IC50 (PC-3 [26]): 1000 nM; IC50 (LNCaP [28]): 200 nM; IC50 (BXPC-3 [30]): 400 nM; Activity (LNCaP [31]): Active; inhibition at 20 µM (NCI/ADR-RES [32]): 21% |
| O=C1c2ccccc2C(=O)c2c(OCCOCCO)ccc(OCCOCCO)c21 | 3.4% | 31.1% | 7.3% | 10% | 32.4% | 46.4% | 46.9% | 10.6% | 23.1% | 44.3% | – | – | – | – | – | – | – | – | – | – | – |
